Laboratory results as given in ChEMBL document CHEMBL1123082, “Hashish: synthesis and central nervous system activity of some novel analogues of cannabidiol and oxepin derivatives of delta 9-tetrahydrocannabinol” (1985).
Activity calls are given as the source filed them.

Key:
Canis familiaris [1] = assay: Compound was evaluated for overt behavoiur in dogs by behavioral rating score in dog static-ataxia test at a dose 5 mg/kg; assay type: functional, Canis lupus familiaris
Outline: (§1)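 Mongrel dogs of either sex (8–12 kg) scored for spontaneous activity, gait, tail tuck, etc. before dosing. Cannabinoid or vehicle then given iv (1 mL/5 kg). Behaviour rated every 5 min on the Walton static-ataxia scale as modified. Sessions of five dogs: vehicle, 0.2 mg/kg Δ9-THC positive control, or one of three other cannabinoid treatments. Score given with number of dogs.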

Canis familiaris [2] = assay: Compound was evaluated for overt behavoiur in dogs by behavioral rating score in dog static-ataxia test at a dose 2 mg/kg; assay type: functional, Canis lupus familiaris; outline: as §1
Mus musculus [3] = assay: The difference between the preinjection and post injection temperatures in vehicle treated mice was evaluated at a dose 100 mg/kg; assay type: functional
Outline: (§2)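 Male ICR mice (22–30 g). Rectal temperature taken by thermistor probe inserted 25 mm just before iv vehicle or drug (0.1 mL/10 g). Mice spent 10 min in activity chambers, then temperature was taken immediately and every 10 min up to 60 min. Value is the change from pre-injection to 60 min post-injection, mean ± SEM, N = 6. Ambient temperature was 21–24 °C.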

Mus musculus [4] = assay: The difference between the preinjection and post injection temperatures in vehicle treated mice was evaluated at a dose 2 mg/kg; assay type: functional; outline: as §2
Mus musculus [5] = assay: The difference between the preinjection and post injection temperatures in vehicle treated mice was evaluated at a dose 30 mg/kg; assay type: functional; outline: as §2
Mus musculus [6] = assay: Spontaneous activity in vehicle treated mice at a dose 100 mg/kg.; assay type: functional
Outline: (§3)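 Male ICR mice (22–30 g), housed 24 h in the lab before testing. Vehicle or drug given iv (0.1 mL/10 g), then each mouse placed alone in a photocell activity chamber. Beam interruptions counted for 10 min and expressed as percent of vehicle-treated controls. ED50 with 95% confidence limits by Litchfield–Wilcoxon. At least six mice per dose.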

Mus musculus [7] = assay: Spontaneous activity in vehicle treated mice at a dose 30 mg/kg.; assay type: functional; outline: as §3
Mus musculus [8] = assay: Compound was evaluated for the percent antagonism in tail-flick test in mice at dose 40 mg/kg; assay type: functional
Outline: (§4)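 Male ICR mice (22–30 g). Vehicle or drug given iv 10 min before an iv injection of Δ9-THC (1 mg/kg) or vehicle into the opposite tail vein. Tail-flick measured 5 min after the second injection, with a 10 s cutoff. % antagonism = [1 − (%MPE drug-pretreated / %MPE vehicle-pretreated)] × 100. At least six mice per dose.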

Mus musculus [9] = assay: The difference between the preinjection and postinjection (60 min) temperatures in mice was evaluated at a dose 40 mg/kg; assay type: functional; outline: as §2
Mus musculus [10] = assay: The difference between the preinjection and postinjection (60 min) temperatures in mice was evaluated at a dose 50 mg/kg; assay type: functional; outline: as §2
Mus musculus [11] = assay: The difference between the preinjection and postinjection (60 min) temperatures in mice was evaluated at a dose 75 mg/kg; assay type: functional
Outline: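 Male ICR mice (22–30 g), housed 24 h before testing; rectal temperature by thermistor probe inserted 25 mm, taken just before dosing. Drug or vehicle given iv (0.1 mL/10 g); mice held 10 min in photocell chambers, then temperature read at 10-min intervals to 60 min. Value is pre- minus 60-min post-injection difference, mean ± SEM, N = 6.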

Mus musculus [12] = assay: The difference between the preinjection and postinjection (60 min) temperatures in mice was evaluated at a dose 100 mg/kg; assay type: functional; outline: as §2
Mus musculus [13] = assay: Compound was evaluated for the maximum possible effect in tail-flick test in mice at dose 40 mg/kg; assay type: functional
Outline: (§5)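 Male ICR mice (22–30 g). Control tail-flick latency to a heat source measured in each mouse. Vehicle or drug then given iv into the tail vein and latency retested 5 min later, with a 10 s cutoff. %MPE = (test − control)/(cutoff − control) × 100. At least six mice per dose.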

Mus musculus [14] = assay: Compound was evaluated for the percent antagonism by tail-flick test in mice in mice at dose 1.0 mg/kg; assay type: functional; outline: as §4
Mus musculus [15] = assay: Compound was evaluated for the percent antagonism by tail-flick test in mice in mice at dose 2.5 mg/kg; assay type: functional; outline: as §4
Mus musculus [16] = assay: Compound was evaluated for the percent antagonism by tail-flick test in mice in mice at dose 5.0 mg/kg; assay type: functional; outline: as §4
Mus musculus [17] = assay: The difference between the preinjection and postinjection (60 min) temperatures in mice was evaluated at a dose 1.0 mg/kg; assay type: functional; outline: as §2
Mus musculus [18] = assay: The difference between the preinjection and postinjection (60 min) temperatures in mice was evaluated at a dose 5.0 mg/kg; assay type: functional; outline: as §2
Mus musculus [19] = assay: The difference between the preinjection and postinjection (60 min) temperatures in mice was evaluated at a dose 2.5 mg/kg; assay type: functional
Mus musculus [20] = assay: Compound was evaluated for the maximum possible effect by tail-flick test in mice at dose 5.0 mg/kg; assay type: functional; outline: as §5
Mus musculus [21] = assay: The difference between the preinjection and postinjection (60 min) temperatures in mice was evaluated at a dose 5 mg/kg; assay type: functional; outline: as §2
Mus musculus [22] = assay: The difference between the preinjection and postinjection (60 min) temperatures in mice was evaluated at a dose 7.5 mg/kg; assay type: functional
Mus musculus [23] = assay: Compound was evaluated for the maximum possible effect in tail-flick test in mice at dose 0.3 mg/kg; assay type: functional; outline: as §5
Mus musculus [24] = assay: Compound was evaluated for the maximum possible effect in tail-flick test in mice at dose 1 mg/kg; assay type: functional; outline: as §5
Mus musculus [25] = assay: Compound was evaluated for the maximum possible effect in tail-flick test in mice at dose 2.5 mg/kg; assay type: functional; outline: as §5
Mus musculus [26] = assay: Spontaneous activity in mice at a dose 10 mg/kg; Not active up to a lethal dose of 60 mg/kg; assay type: functional, organism-based; outline: as §3
Mus musculus [27] = assay: Compound was evaluated for the percent antagonism by tail-flick test in mice at dose 10 mg/kg; assay type: functional; outline: as §4
Mus musculus [28] = assay: Compound was evaluated for the percent antagonism by tail-flick test in mice in mice at dose 20 mg/kg; assay type: functional; outline: as §4
Mus musculus [29] = assay: The difference between the preinjection and postinjection (60 min) temperatures in mice was evaluated at a dose 30 mg/kg; assay type: functional; outline: as §2
Mus musculus [30] = assay: The difference between the preinjection and postinjection (60 min) temperatures in mice was evaluated at a dose 10 mg/kg; assay type: functional; outline: as §2
Mus musculus [31] = assay: Compound was evaluated for the maximum possible effect by tail-flick test in mice at dose 20 mg/kg; assay type: functional; outline: as §5

**Q.** How did the Overt behavoiur (Canis familiaris [1]) turn out when `C=C1COc2cc(CCCCC)cc(O)c2C2C=C(C)CC[C@@H]12` (some centres not stated) was run?
**A.** Its Overt behavoiur is 0.

**Q.** And the Overt behavoiur (Canis familiaris [2])?
**A.** The Overt behavoiur was 0.

**Q.** And the Hypothermic effect (Mus musculus [3])?
**A.** Its Hypothermic effect is 0.

**Q.** What about the Hypothermic effect (Mus musculus [4]) of the same compound?
**A.** The Hypothermic effect was 0.4.

**Q.** What about the Hypothermic effect (Mus musculus [5]) of the same compound?
**A.** The Hypothermic effect was 0.1.

**Q.** What about the Spontaneous activity (Mus musculus [6]) of the same compound?
**A.** The Spontaneous activity was 41.

**Q.** What about the Spontaneous activity (Mus musculus [7]) of the same compound?
**A.** The Spontaneous activity was 0.

**Q.** With `C=C(C)[C@@H]1CCC(C)=C[C@H]1c1c(O)cc(CCCCC)cc1O` [CANNABIDIOL] as the compound, how does the Antagonism (Mus musculus [8]) read?
**A.** The Antagonism was 0%.

**Q.** What about the Hypothermic effect (Mus musculus [9]) of the same compound?
**A.** Its Hypothermic effect is 0.5.

**Q.** And the Hypothermic effect (Mus musculus [10])?
**A.** Its Hypothermic effect is 0.4.

**Q.** And the Hypothermic effect (Mus musculus [11])?
**A.** The Hypothermic effect was 2.1.

**Q.** And the Hypothermic effect (Mus musculus [12])?
**A.** Its Hypothermic effect is 2.5.

**Q.** And the MPE (Mus musculus [13])?
**A.** Its MPE is 5%.

**Q.** `C=C(CNCC)[C@@H]1CCC(C)=CC1c1c(O)cc(CCCCC)cc1O` (some centres not stated) was tested. Which Antagonism (Mus musculus [14]) did it give?
**A.** The Antagonism was 33%.

**Q.** What about the Antagonism (Mus musculus [15]) of the same compound?
**A.** The Antagonism was 66%.

**Q.** And the Antagonism (Mus musculus [16])?
**A.** The Antagonism was 67%.

**Q.** And the Hypothermic effect (Mus musculus [17])?
**A.** Its Hypothermic effect is 1.

**Q.** And the Hypothermic effect (Mus musculus [18])?
**A.** Its Hypothermic effect is 1.

**Q.** What about the Hypothermic effect (Mus musculus [19]) of the same compound?
**A.** Its Hypothermic effect is 1.4.

**Q.** What about the MPE (Mus musculus [20]) of the same compound?
**A.** Its MPE is 7%.

**Q.** Which results are given for `CCCCCc1cc(O)c2c(c1)OC(C)(C)[C@@H]1CCC(C)=C[C@@H]21` [DRONABINOL]?
**A.** Hypothermic effect (Mus musculus [21]): 3.6; Hypothermic effect (Mus musculus [22]): 3.8; Hypothermic effect (Mus musculus [19]): 2.6; MPE (Mus musculus [23]): 27%; MPE (Mus musculus [24]): 53%; MPE (Mus musculus [25]): 61%

**Q.** `C=C(CN(C(C)C)C(C)C)[C@@H]1CCC(C)=CC1c1c(OC(C)=O)cc(CCCCC)cc1OC(C)=O` (some centres not stated) was tested. Which ED50 (Mus musculus [26]) did it give?
**A.** The ED50 was “inactive”.

**Q.** And the Antagonism (Mus musculus [27])?
**A.** Its Antagonism is 0%.

**Q.** And the Antagonism (Mus musculus [28])?
**A.** The Antagonism was 58%.

**Q.** And the Hypothermic effect (Mus musculus [29])?
**A.** Its Hypothermic effect is 0.9.

**Q.** And the Hypothermic effect (Mus musculus [30])?
**A.** The Hypothermic effect was 1.

**Q.** What about the MPE (Mus musculus [31]) of the same compound?
**A.** The MPE was 0%.
